# An excerpt weighted towards active compounds, which were near 2.1% of everything screened.
# UCH37 DUB inh – inhibitors of human deubiquitinating enzyme UCH37; purified proteasome/UCH37, Ub-AMC cleavage fluorescence; inhibition, % (concentration not given with the values); 330,000 compounds, 0.33% hits; AID 588478;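 active = mean inhibition over replicate wells above about 20%, limit read from the data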;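 note: 0% = compound-free wells with enzyme and 100% = wells lacking proteasome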
# Target sequence (Q9Y5K5 whole entry, looked up): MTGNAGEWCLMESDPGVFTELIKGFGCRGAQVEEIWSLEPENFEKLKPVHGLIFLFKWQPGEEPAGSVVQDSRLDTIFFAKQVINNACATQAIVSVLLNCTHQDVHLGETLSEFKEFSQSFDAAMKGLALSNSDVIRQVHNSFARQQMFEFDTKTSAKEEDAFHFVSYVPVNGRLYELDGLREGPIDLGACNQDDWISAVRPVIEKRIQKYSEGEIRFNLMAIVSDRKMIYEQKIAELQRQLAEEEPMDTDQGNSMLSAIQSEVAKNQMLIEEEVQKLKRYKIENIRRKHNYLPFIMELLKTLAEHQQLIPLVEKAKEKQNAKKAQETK
#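 System: Proteasome-associated human UCH37 deubiquitinase; Input: 0.15 nM proteasome in added enzyme buffer; Also added: Ub-AMC substrate from 1 µM stock; Incubation: 30 min compound-proteasome preincubation then 25 min substrate reaction, room temperature; Detection: fluorescence, ex 355 nm, em 460 nm; Read-out: % inhibition of Ub-AMC cleavage fluorescence; Benchmarks: no-proteasome and no-compound wells.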
# RTF Ca sens inh – cardiac RTF calcium desensitization. P19429+P45379. IANBD-labeled cardiac RTF, Ca2+ fluorescence. inhibition, % at 7.15 µM. 340,000 compounds, 0.12% hits. AID 493244;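 active = inhibition above the mean inhibition of all tested compounds plus 3 SD, cut at about 17% in these data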;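 note: assay run at fixed EC70 calcium of 1.6 mM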
# ARNT-TACC3 inh – disrupts binding between human ARNT and TACC3; AlphaScreen His-ARNT PAS-B/GST-TACC3 binding, luminescence; TACC3 fragment carries E629A point mutation; Q9Y6A5; inhibition, % at 9.99 µM; 390,000 compounds, 0.66% hits;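 active = mean inhibition of replicates at least 50% and at least half of replicates each reaching 50%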;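 note: 0% = complete ARNT plus TACC3 wells and 100% = ARNT alone without TACC3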
# SUMO Mot1 rescue – inhibitors of SUMOylation pathway: yeast Mot1-301 growth rescue | 320,000 compounds, 1% hits | AID 2716 | growth rescue, % at 18.8 µM | S. cerevisiae Mot1-301 growth rescue, ATP luminescence, 38.5C; percent above DMSO median, 100 means doubled;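 active = every valid replicate shows activation above 250% relative to neutral control wells; inactive = the rest, any valid replicate at or below 250%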;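 note: OY570 slx delta 5 strain wells were the positive control but not used for scaling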
# RTF Ca sens act – cardiac RTF calcium sensitization; IANBD-labeled TnC RTF fluorescence at EC20 calcium; 0% EC20 calcium, 100% full calcium; activation, % at 7.2 µM; 340,000 compounds, 0.24% hits; AID 493008;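 active = activation above the mean over all tested compounds plus 3 SD, cut at about 30% in these data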;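 note: rise in fluorescence read as greater calcium sensitivity of cardiac thin filaments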
# Efflux pump mplx – inhibitors of Candida antifungal efflux pumps expressed in yeast; S. cerevisiae Candida pump triplex, Nile Red efflux; 330,000 compounds, 0.44% hits; inhibition, % at 10 µM;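 active = plate passing quality check with inhibition over a set limit, or well fluorescence over plate mean plus 4 SD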;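 note: Nile Red retained in pooled yeast measured as flow cytometry median fluorescence; 0% = buffer negative control and 100% = Enniatin B positive control; higher means more Nile Red kept so more efflux inhibition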
# ARNT Alpha ctr – interferes with AlphaScreen signal, flagging false ARNT-TACC3 hits; shares compounds with ARNT-TACC3 inh; AID 651705; 1,200 compounds, 50% hits; AC50, µM (titrated, usually from 68 µM), inactives show at the top dose activity change, negative = signal decrease; His-ARNT PASB-GST AlphaScreen artifact counter-screen, luminescence;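 active = every separate test run was called active for a drop in luminescence, with AC50 within twice the top valid dose, actives reach about 71 µM in these data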
# * hit, by the source's call; / = not tested or not shown; + = active, no number; [ ] = another dose, or the depositor's remark.
SMILES,UCH37 DUB inh,RTF Ca sens inh,ARNT-TACC3 inh,SUMO Mot1 rescue,RTF Ca sens act,Efflux pump mplx,ARNT Alpha ctr
NC(=S)NN=Cc1ccccc1OCCSc1ccc(Cl)cc1,4,/,/,/,/,/,/
O=C(N[C@H]1CC[C@@H](CCn2cc(-c3ccccn3)nn2)O[C@H]1CO)c1ccc(F)cc1,/,/,60*,/,/,/,43µM*
O=C(NC[C@H]1[C@H](c2ccccc2)[C@H](CO)N1Cc1ccccn1)C1CCC1,/,/,38*,/,/,/,-14%[42 µM]
O=C(CN1CC(=O)Oc2ccccc21)NCc1ccco1,2,1,61*,91,4,0,19µM*
C(=N\Nc1nc2ccccc2s1)/c1ccccn1,/,/,/,16,/,0,/
COc1ccc(C=NS(=O)(=O)c2cccs2)cc1,2,/,/,/,/,/,/
O=S1(=O)N=C(N(CCO)N=Cc2ccccc2F)c2ccccc21,6,/,/,/,/,/,/
C[C@@H]1CN([C@H](C)CO)C(=O)c2cc(NC(=O)Nc3ccc(C(F)(F)F)cc3)ccc2O[C@@H](C)CCCCO[C@@H]1CN(C)Cc1ccc2c(c1)OCO2,/,/,56*,/,/,/,26µM*
O=C(CC(=O)N/N=C/c1ccccc1O)NCc1cccnc1,/,3,48*,246,8,0,-19%
O=C(C[C@H]1C=C[C@@H](NC(=O)Nc2ccccc2)[C@@H](CO)O1)NCc1ccccn1,/,/,35*,/,/,/,-8%[42 µM]
CC(=O)n1cc(C=NNC(N)=S)c2ccccc21,6,/,/,/,/,/,/
Oc1cc(NCc2ccc(F)cc2)cc2cccnc12,3,-2,60*,11,2,0,30µM*
NS(=O)(=O)c1ccc(-c2ccc(C=O)o2)cc1,5,/,/,9,/,0,/
CN(C)c1ccc(/C=C/c2ccc3c4ccccc4ccc3[n+]2-c2ccccc2)cc1,-4,5,38,/,1,/,/
c1ccc(-c2nnc(-c3ccccn3)nc2NCCCN2CCOCC2)cc1,/,/,/,/,/,/,1.1µM*
CCn1cc([N+](=O)[O-])c(C(=O)Nc2ccn(C34CC5CC(CC(C5)C3)C4)n2)n1,2,-11,1,4,3,0,/
CCOC(=O)Cc1nnc(NC(=O)c2ncn[nH]2)s1,3,-4,69*,-6,2,0,-8%
CC(=NNC(=O)c1nnn(-c2nonc2N)c1-c1ccccc1)c1ccco1,-14,/,/,/,/,/,/
Cc1cccc(S(=O)(=O)N[C@H]2CC[C@@H](CCn3cc(-c4ccccn4)nn3)O[C@@H]2CO)c1,/,/,102*,/,/,/,44µM*
CCO/C=C1/C(=O)N(Cc2ccccc2)C(=O)c2ccccc21,-10,7,25*,-7,6,0,0%
O=C(Nc1cc(Br)ccc1O)c1cc(-c2ccc3c(c2)OCO3)on1,/,7,/,48,-4,0,/
CCCn1c(N=Cc2ccccc2O)nc2ccccc21,2,/,/,/,/,/,/
CC(C)NC(=O)Nc1ccc2c(c1)CC(=O)N([C@H](C)CO)C[C@@H](C)[C@@H](CN(C)Cc1ccc(Oc3ccccc3)cc1)O2,/,/,+,/,/,/,71µM*
COc1ccc(C=Nn2nnnc2N)cc1OC,-14,/,/,/,/,/,/
Cc1ccc(N=Nc2c(=O)[nH]n3c(C)cc(C)nc23)cc1,8,1,1,-33,-2,0,/
SMILES,UCH37 DUB inh,RTF Ca sens inh,ARNT-TACC3 inh,SUMO Mot1 rescue,RTF Ca sens act,Efflux pump mplx,ARNT Alpha ctr
COc1cccc(C=NNC(=O)c2ccc(Cn3cc(Br)c([N+](=O)[O-])n3)o2)c1O,4,/,/,/,/,/,/
Cc1nc2c(cc1C(=O)NN=Cc1ccc(O)c(O)c1)c(=O)n(C)c(=O)n2C,2,/,/,/,/,/,/
COc1cc(OC)c2c(-c3ccccc3)cc(=O)oc2c1C(CCN1CCCCC1)c1ccc(N(C)C)cc1 (centres undefined),3,12,44*,-4,1,0,12µM*
CC(C)=CCCC1=CCC(C=NNC(N)=O)C(C)C1 (centres undefined),3,/,/,/,/,/,/
COCCCn1c(SCC(=O)OC2CCCCC2)nnc1-c1ccco1,0,4,-10,-6,3,0,/
O=C(Nc1nnc(-c2ccco2)o1)c1cccc2ccccc12,4,8,17,/,0,0,/

# High-throughput results deposited in PubChem BioAssay by several laboratories.
